Laboratory results reported in ChEMBL document CHEMBL1136390, “Piperazinyl-linked fluoroquinolone dimers possessing potent antibacterial activity against drug-resistant strains of Staphylococcus aureus” (2003).
Converted amounts (≈) assume the structure as drawn.

Experiments:
Format in all cases: functional
[1] = test system: Staphylococcus aureus; assay: Minimum inhibitory concentration tested against Staphylococcus aureus 1199-3 strain
Outline: (§1)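 MICs against S. aureus strains were read in µg/mL from a dilution series. Stated error for each MIC is ± one dilution.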

[2] = test system: Staphylococcus aureus; assay: Minimum inhibitory concentration tested against Staphylococcus aureus 1199B strain; outline: as §1
[3] = test system: Staphylococcus aureus; assay: Minimum inhibitory concentration tested against methicillin resistant Staphylococcus aureus 494 strain (MRSA 494)
Outline: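 MIC in µg/mL against drug-resistant S. aureus strains; error stated as ± one dilution.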

[4] = test system: Staphylococcus aureus; assay: Minimum inhibitory concentration tested against vancomycin-insensitive SA (GISA 992 strain); outline: as §1
[5] = test system: Staphylococcus aureus; assay: Minimum inhibitory concentration tested against Staphylococcus aureus 1199 strain; outline: as §1

SMILES	MIC [1] [µg/mL]	MIC [2] [µg/mL]	MIC [3] [µg/mL]	MIC [4] [µg/mL]	MIC [5] [µg/mL]
O=C(O)c1cn(C2CC2)c2cc(N3CCNCC3)c(F)cc2c1=O [CIPROFLOXACIN]	1 (≈ 3.02 µM)	8 (≈ 24.1 µM)	0.5 (≈ 1.51 µM)	> 32	–
CCn1cc(C(=O)O)c(=O)c2cnc(N3CCN(Cc4ccc(CN5CCN(c6ncc7c(=O)c(C(=O)O)cn(CC)c7n6)CC5)cc4)CC3)nc21	0.5 (≈ 0.705 µM)	4 (≈ 5.64 µM)	2 (≈ 2.82 µM)	8 (≈ 11.3 µM)	0.5 (≈ 0.705 µM)
O=C(O)c1cn(C2CC2)c2cc(N3CCN(C/C=C/CN4CCN(c5cc6c(cc5F)c(=O)c(C(=O)O)cn6C5CC5)CC4)CC3)c(F)cc2c1=O	0.06 (≈ 0.0839 µM)	0.03 (≈ 0.042 µM)	0.125 (≈ 0.175 µM)	> 16	0.03 (≈ 0.042 µM)
CCn1cc(C(=O)O)c(=O)c2cc(F)c(N3CCN(Cc4ccc(CN5CCN(c6cc7c(cc6F)c(=O)c(C(=O)O)cn7C6CC6)CC5)cc4)CC3)cc21	< 0.03	0.06 (≈ 0.0797 µM)	–	4 (≈ 5.31 µM)	< 0.03
CCn1cc(C(=O)O)c(=O)c2cnc(N3CCNCC3)nc21 [PIPEMIDIC ACID]	> 16	> 16	–	> 16	> 16
CCn1cc(C(=O)O)c(=O)c2cc(F)c(N3CCN(Cc4ccc(CN5CCN(c6cc7c(cc6F)c(=O)c(C(=O)O)cn7CC)CC5)cc4)CC3)cc21	0.06 (≈ 0.081 µM)	1 (≈ 1.35 µM)	0.06 (≈ 0.081 µM)	4 (≈ 5.4 µM)	0.06 (≈ 0.081 µM)
CCn1cc(C(=O)O)c(=O)c2cnc(N3CCN(Cc4ccc(CN5CCN(c6cc7c(cc6F)c(=O)c(C(=O)O)cn7C6CC6)CC5)cc4)CC3)nc21	< 0.03	< 0.03	0.125 (≈ 0.17 µM)	2 (≈ 2.71 µM)	< 0.03
O=C(O)c1cn(C2CC2)c2cc(N3CCN(Cc4ccc(-c5ccc(CN6CCN(c7cc8c(cc7F)c(=O)c(C(=O)O)cn8C7CC7)CC6)cc5)cc4)CC3)c(F)cc2c1=O	8 (≈ 9.51 µM)	8 (≈ 9.51 µM)	–	> 16	4 (≈ 4.76 µM)
CCn1cc(C(=O)O)c(=O)c2cc(F)c(N3CCN(C/C=C/CN4CCN(c5cc6c(cc5F)c(=O)c(C(=O)O)cn6CC)CC4)CC3)cc21	0.125 (≈ 0.181 µM)	0.125 (≈ 0.181 µM)	0.125 (≈ 0.181 µM)	> 16	0.25 (≈ 0.362 µM)
CCn1cc(C(=O)O)c(=O)c2cc(F)c(N3CCNCC3)cc21 [NORFLOXACIN]	4 (≈ 12.5 µM)	> 16	2 (≈ 6.26 µM)	> 16	0.5 (≈ 1.57 µM)
O=C(O)c1cn(C2CC2)c2cc(N3CCN(Cc4ccc(CN5CCN(c6cc7c(cc6F)c(=O)c(C(=O)O)cn7C6CC6)CC5)cc4)CC3)c(F)cc2c1=O	0.125 (≈ 0.163 µM)	0.125 (≈ 0.163 µM)	0.125 (≈ 0.163 µM)	4 (≈ 5.23 µM)	0.125 (≈ 0.163 µM)
O=C(O)c1cn(C2CC2)c2cc(N3CCN(Cc4cccc(CN5CCN(c6cc7c(cc6F)c(=O)c(C(=O)O)cn7C6CC6)CC5)c4)CC3)c(F)cc2c1=O	0.06 (≈ 0.0784 µM)	0.125 (≈ 0.163 µM)	< 0.03	> 16	0.06 (≈ 0.0784 µM)
O=C(O)c1cn(C2CC2)c2cc(N3CCN(Cc4cccc(CN5CCN(c6cc7c(cc6F)c(=O)c(C(=O)O)cn7C6CC6)CC5)n4)CC3)c(F)cc2c1=O	< 0.03	< 0.03	0.06 (≈ 0.0783 µM)	8 (≈ 10.4 µM)	< 0.03
